Data reported in paper PMC3190583 (Journal of clinical pharmacology, 2010).
Where two headings read alike, the source gives them in different places. Marks after values point to notes of the source that are not given here.

Columns and labels:
[1] = Single-dose pharmacokinetics of pantoprazole delayed-release tablet, study 1; assay type: in vivo, human; conditions: for AUC / CL/F / Cmax / Tmax / Vd/F / half-life: human, plasma, po; for tlag: study 1, 6-11 y, median (range)
[2] = Safety and tolerability, on-treatment adverse events, study 1; assay type: in vivo, human; conditions: for Abdominal pain / Accidental injury / Fever / Headache / Otitis media / Upper respiratory infection: on-treatment AE; for Abdominal pain / Accidental injury / Fever / Headache / Otitis media / Upper respiratory infection / Any AE: patients (percent); for Any AE: on-treatment
Method in brief: (§1)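 Patients randomized 1:1 to 20 or 40 mg delayed-release tablet once daily: about 28 days in study 1, at least 5 consecutive doses in study 2. On-treatment AEs were those occurring during dosing or within 48 h of the last dose. Vital signs were taken 2 h predose and 2, 8 and 12 h postdose on day 1. Physical exam and labs were done on the multiple-dose PK day. Telephone AE follow-up came 14 days after completion.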

[3] = adults; cited from earlier work
[4] = Single-dose pharmacokinetics of pantoprazole delayed-release tablet, study 2; assay type: in vivo, human; conditions: for AUC / CL/F / Cmax / Tmax / Vd/F / half-life: human, plasma, po; for tlag: study 2, 12-16 y, median (range)
[5] = Safety and tolerability, on-treatment adverse events, study 2; assay type: in vivo, human; conditions: for Abdominal pain / Accidental injury / Fever / Headache / Otitis media: on-treatment AE; for Abdominal pain / Accidental injury / Fever / Headache / Otitis media / Any AE: patients (percent); for Any AE: on-treatment
Method in brief: as §1

[6] = neonates; cited from earlier work
[7] = study 1, 20 mg once daily (n = 11)
[8] = study 1, 40 mg once daily (n = 13)
[9] = study 1, 20 or 40 mg once daily
[10] = study 1, total of both doses (n = 24)
[11] = study 2, 20 mg once daily (n = 11)
[12] = study 2, 40 mg once daily (n = 11)
[13] = study 2, 20 or 40 mg once daily
[14] = study 2, total of both doses (n = 22)

AUC ([1]; 20 mg): 2500 ± 2100 ng·h/mL
CL/F ([1]; 20 mg): 6.83 mL/min/kg
Cmax ([1]; 20 mg): 1600 ± 1200 ng/mL
Tmax ([1]; 20 mg): 2 h
Vd/F ([1]; 20 mg): 0.43 ± 0.3 L/kg
half-life ([1]; 20 mg): 0.8 ± 0.2 h
AUC ([1]; 40 mg): 3800 ± 1800 ng·h/mL
CL/F ([1]; 40 mg): 6.67 mL/min/kg
Cmax ([1]; 40 mg): 2100 ± 1300 ng/mL
Tmax ([1]; 40 mg): 2 h
Vd/F ([1]; 40 mg): 0.4 ± 0.27 L/kg
half-life ([1]; 40 mg): 0.7 ± 0.2 h
tlag ([1]; single oral 20 mg tablet, n = 10): 1.0 (0.5, 2.0) h
tlag ([1]; single oral 40 mg tablet, n = 12): 0.8 (0, 1.0) ^b h
concentration of pantoprazole at 12 hours after the first dose ([1]; study 1, all patients, 20 or 40 mg, lower limit of quantitation 10 ng/mL): below the lower limit of quantitation
AUC ([4]; 20 mg): 1300 ± 600 ng·h/mL
CL/F ([4]; 20 mg): 4.67 mL/min/kg
Cmax ([4]; 20 mg): 900 ± 500 ng/mL
Tmax ([4]; 20 mg): 1.5 h
Vd/F ([4]; 20 mg): 0.32 ± 0.22 L/kg
half-life ([4]; 20 mg): 0.8 ± 0.3 h
AUC ([4]; 40 mg): 4300 ± 3100 ng·h/mL
CL/F ([4]; 40 mg): 3 mL/min/kg
Cmax ([4]; 40 mg): 2200 ± 1400 ng/mL
Tmax ([4]; 40 mg): 2 h
Vd/F ([4]; 40 mg): 0.21 ± 0.06 L/kg
half-life ([4]; 40 mg): 0.9 ± 0.3 h
tlag ([4]; single oral 20 mg tablet, n = 9): 1.0 (0, 2.5) ^c h
tlag ([4]; single oral 40 mg tablet, n = 11): 1.0 (0, 8) h
Structure (SMILES): COc1ccnc(C[S+]([O-])c2nc3ccc(OC(F)F)cc3[nH]2)c1OC (centres unmarked) [pantoprazole]
Abdominal pain [2, 7]: 3 (27.3)
Accidental injury [2, 7]: 1 (9.1)
Fever [2, 7]: 1 (9.1)
Headache [2, 7]: 1 (9.1)
Otitis media [2, 7]: 2 (18.2)
Upper respiratory infection [2, 7]: 2 (18.2)
Any AE [2, 7]: 9 (81.8)
Abdominal pain [2, 8]: 1 (7.7)
Accidental injury [2, 8]: 1 (7.7)
Fever [2, 8]: 1 (7.7)
Headache [2, 8]: 2 (15.4)
Otitis media [2, 8]: 0
Upper respiratory infection [2, 8]: 0
Any AE [2, 8]: 7 (53.8)
ECG, QTc changes [2, 9]: no abnormal QTc changes
serious AEs [2, 9]: no serious AEs
severity of all AEs [2, 9]: mild or moderate
Abdominal pain [2, 10]: 4 (16.7)
Accidental injury [2, 10]: 2 (8.3)
Fever [2, 10]: 2 (8.3)
Headache [2, 10]: 3 (12.5)
Otitis media [2, 10]: 2 (8.3)
Upper respiratory infection [2, 10]: 2 (8.3)
Any AE [2, 10]: 16 (66.7)
accumulation on repeated once-daily dosing [3]: does not result in accumulation
half-life [3]: approximately 1 hour
Abdominal pain [5, 11]: 0
Accidental injury [5, 11]: 0
Fever [5, 11]: 0
Headache [5, 11]: 0
Otitis media [5, 11]: 0
Any AE [5, 11]: 2 (18.2)
Abdominal pain [5, 12]: 2 (18.2)
Accidental injury [5, 12]: 0
Fever [5, 12]: 1 (9.1)
Headache [5, 12]: 1 (9.1)
Otitis media [5, 12]: 0
Any AE [5, 12]: 4 (36.4)
ECG, QTc changes [5, 13]: no abnormal QTc changes
serious AEs [5, 13]: no serious AEs
severity of all AEs [5, 13]: mild or moderate
Abdominal pain [5, 14]: 2 (9.1)
Accidental injury [5, 14]: 0
Fever [5, 14]: 1 (4.5)
Headache [5, 14]: 1 (4.5)
Otitis media [5, 14]: 0
Any AE [5, 14]: 6 (27.3)
mean CL/F [6]: 3.67 mL/min/kg
